Measured values of several laboratories.
Compare with care: the assays were run in different laboratories.
PDE3A: cGMP-inhibited 3',5'-cyclic phosphodiesterase 3A (PDE3A, Homo sapiens, UniProt Q14432)
MAPK14: Mitogen-activated protein kinase 14 (MAPK14, Homo sapiens, UniProt Q16539)
Ephx2: Bifunctional epoxide hydrolase 2 (Ephx2, Rattus norvegicus, UniProt P80299)

The IC50 of Cc1nccc2c1c(=O)n(C)c1cc(OC[C@@H](N)CC(C)C)c(C#N)cc21 is reported as over 30000 nM (Alpha-2C adrenergic receptor (ADRA2C, Homo sapiens, UniProt P18825); cell-free assay).
For COc1cc(C[C@H]2C(=O)OC[C@@H]2Cc2ccc(OC)c(OC)c2)ccc1O, the IC50 was over 20000 nM (PDE3A; enzyme activity, inhibitor).
With COc1ccc2c(Oc3ccc4c(C(=O)Nc5ccccc5N)cccc4c3)ccnc2c1 the IC50 was over 500 nM (MAPK14; enzyme activity, inhibitor).
The IC50 of CC(C)(C)n1nc(-c2cnc3cc(OC4CC4)ccc3c2)c(C(N)=O)c1N is reported as over 10000 nM (Death-associated protein kinase 3 (DAPK3, Homo sapiens, UniProt O43293); cell-free assay).
For Cc1nn2c(-c3c(C)nn(C)c3-c3ccc(C(F)(F)F)cc3)nc(CO)c2c(=O)[nH]1, the IC50 was 11800 nM (PDE3A; enzyme activity, inhibitor).
For C[C@@H]1Cc2ccccc2N1C(=O)NCCCCN(C)[C@@H]1Cc2cccc3[nH]c(=O)n(c23)C1, the IC50 was 35.8 nM (5-hydroxytryptamine receptor 1A (HTR1A, Homo sapiens, UniProt P08908); ligand displacement, radioligand).
CC(O)C(C)C(=O)N1CCC(NC(=O)Nc2ccc(OC(F)(F)F)c(F)c2)CC1 (stereo not drawn) has an IC50 of 4.3 nM (Ephx2; enzyme activity, inhibitor).
With N#C/C(=C\c1ccc(O)c(O)c1)C(=O)OC/C=C/c1ccccc1 the IC50 was 231 nM (Leucine-rich repeat serine/threonine-protein kinase 2 (LRRK2, Homo sapiens, UniProt Q5S007, G2019S); enzyme activity, inhibitor, radiometric).
CCN1CCN(c2c(Cl)cccc2NC(=O)c2ccc(Br)o2)CC1 has an IC50 of over 20000 nM (MAPK14; enzyme activity, inhibitor).
With Cc1cc(C)nc(NC(=S)N2CCN(c3ccncc3)CC2)c1 the IC50 was 100 nM (MAPK14; enzyme activity, inhibitor, ADP detection).
CC(C)C[C@H](NC(=O)[C@H]1O[C@@H]1C(=O)O)C(=O)NCCCCN=C(N)N has an IC50 of 735 nM (Dipeptidyl peptidase 1 (CTSC, Homo sapiens, UniProt P53634); enzyme activity, inhibitor).
CC(Cc1ccc(O)c(O)c1)C(C)Cc1ccc(O)c(O)c1 (stereo not drawn) has an IC50 of 456 nM (Leucine-rich repeat serine/threonine-protein kinase 2 (LRRK2, Homo sapiens, UniProt Q5S007); enzyme activity, inhibitor, radiometric).
N#Cc1ccc(COc2cccc(C3CCN(Cc4nc5ccc(C(=O)O)cc5n4C[C@@H]4CCO4)CC3)n2)c(F)c1 gave an IC50 of 2300 nM (PDE3A; enzyme activity, inhibitor).
For CN1CCN(c2ccc(Nc3ncc4cc(C#N)c(=O)n(C5CCCC5)c4n3)cc2)CC1, the IC50 was 5490 nM (Casein kinase I isoform epsilon (CSNK1E, Homo sapiens, UniProt P49674); enzyme activity, inhibitor).
CC(C)(C)n1nc(-c2ccc3nc(OC4CC4)ccc3c2)c(C(N)=O)c1N gave an IC50 of over 10000 nM (MAPK14; cell-free assay).
With CN(C)CCC=C1c2ccccc2CCc2ccccc21 the IC50 was 25400 nM (Estrogen receptor (ESR1, Homo sapiens, UniProt P03372); reporter gene, antagonist).
With CNc1nc(C)nc(N[C@H]2CCC[C@@H](C(=O)NCc3ccc(C#N)cc3C(F)(F)F)C2)n1 the IC50 was 2.9 nM (Ephx2; enzyme activity, inhibitor).
The IC50 of Cc1cnc(-c2ccc(-c3ccc(NC(=O)Nc4c(F)cc(F)cc4F)cc3F)c3c2C(=O)NC3)[nH]1 is reported as 4.8 nM (Serine/threonine-protein kinase PLK4 (PLK4, Homo sapiens, UniProt O00444); enzyme activity, inhibitor).
For CNC(=O)c1cc2c(Oc3ccc(NC(=O)C4(C(=O)Nc5ccc(F)cc5)CC4)cc3)ccnc2cc1OC, the IC50 was 43 nM (Macrophage-stimulating protein receptor (MST1R, Homo sapiens, UniProt Q04912); enzyme activity, inhibitor, radiometric).
With COCCOCOc1ccc(C(=O)/C=C/c2ccc(C(=O)O)cc2)cc1C12CC3CC(CC(C3)C1)C2 the IC50 was 16700 nM (Inhibitor of nuclear factor kappa-B kinase subunit beta (IKBKB, Homo sapiens, UniProt O14920); enzyme activity, inhibitor, TR-FRET).
CC/C(=N\NC(=O)C(C)Nc1ccccc1)c1ccc(O)c(C)c1O (stereo not drawn) has an IC50 of 24.9 nM (cAMP-dependent protein kinase catalytic subunit beta (PRKACB, Homo sapiens, UniProt P22694); enzyme activity, inhibitor).
